Results taken from ChEMBL document CHEMBL1128319, “Cyclosporin analogs modified in the 3,7,8-positions: substituent effects on peptidylprolyl isomerase inhibition and immunosuppressive activity are nonadditive” (J Med Chem, 1995).

Experiments:
Mus musculus = species on record: Mus musculus; assay: The compound was tested in vitro for inhibition of proliferation in BDF1 mouse spleen cells stimulated with concanavalin A (ConA).; type: functional
Method in brief: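 BDF1 mouse spleen cells, 5 × 10⁶/mL in RPMI-10, given compound dilutions and Con A 5 μg/mL. Cultured 72 h at 37 °C, 5% CO₂, with [³H]thymidine 0.5 μCi over the last 16 h. Incorporated radioactivity counted by scintillation. Quadruplicate means used; viability checked by trypan blue. IC50 derived.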

Jurkat = assay: The compound was tested in vitro for inhibition of IL-2 release stimulated with PMA/ionomycin by Jurkat cells.; type: functional, cell-based; details: Homo sapiens
Method in brief: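 Jurkat cells at 2 × 10⁵/mL in RPMI-10 (10% heat-inactivated calf serum) with serial compound dilutions, stimulated with PMA 1000 ng/mL plus ionomycin 125 ng/mL, incubated overnight. IL-2 in supernatants quantified by ELISA.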

Row | IC50 (Jurkat) [nM] | Structure (SMILES) | IC50 (Mus musculus) [nM]
1 | 62 | C/C=C/CC(C)C(O)[C@H]1C(=O)N[C@@H](CC)C(=O)N(C)[C@H](C)C(=O)N(C)[C@@H](CC(C)C)C(=O)N[C@@H](C(C)C)C(=O)N(C)[C@@H](CC(C)C)C(=O)N[C@@H](Cc2ccccc2)C(=O)N[C@H](C)C(=O)N(C)[C@@H](CC(C)C)C(=O)N(C)[C@@H](CC(C)C)C(=O)N(C)[C@@H](C(C)C)C(=O)N1C (some centres not stated) | 142
2 | 21 | C/C=C/CC(C)[C@@H](O)[C@H]1C(=O)N[C@@H](CC)C(=O)N(C)CC(=O)N(C)[C@@H](CC(C)C)C(=O)N[C@@H](C(C)C)C(=O)N(C)[C@@H](CC(C)C)C(=O)N[C@@H](Cc2ccccc2)C(=O)N[C@H](CO)C(=O)N(C)[C@@H](CC(C)C)C(=O)N(C)[C@@H](CC(C)C)C(=O)N(C)[C@@H](C(C)C)C(=O)N1C (some centres not stated) | 105
3 | 107 | C/C=C/CC(C)[C@@H](O)[C@H]1C(=O)N[C@@H](CC)C(=O)N(C)CC(=O)N(C)[C@@H](CC(C)C)C(=O)N[C@@H](C(C)C)C(=O)N(C)[C@@H](CC(C)C)C(=O)N[C@@H](Cc2ccccc2)C(=O)N[C@H](C)C(=O)N(C)[C@@H](CC(C)C)C(=O)N(C)[C@@H](CC(C)C)C(=O)N(C)[C@@H](C(C)C)C(=O)N1C (some centres not stated) | 248
4 | 12 | C/C=C/C[C@@H](C)[C@@H](O)[C@H]1C(=O)N[C@@H](CC)C(=O)N(C)CC(=O)N(C)[C@@H](CC(C)C)C(=O)N[C@@H](C(C)C)C(=O)N(C)C(CC(C)C)C(=O)N[C@@H](C)C(=O)N[C@H](C)C(=O)N(C)C(CC(C)C)C(=O)N(C)[C@@H](CC(C)C)C(=O)N(C)C(C(C)C)C(=O)N1C (single isomer, unassigned) [CYCLOSPORINE] | –
